ChEMBL document CHEMBL1132805, “Parallel synthesis of isatin-based serine protease inhibitors” (Bioorg Med Chem Lett, 2000)
Calls of active or inactive are those of the source. The calls are words filed in the database; no cut-off is given here.

Legend:
[1] = molecular target: T1, Neutrophil elastase (Homo sapiens) (UniProt P08246); assay: Inhibition of human leucocyte elastase at 20 ug/mL
T1 sequence (whole entry): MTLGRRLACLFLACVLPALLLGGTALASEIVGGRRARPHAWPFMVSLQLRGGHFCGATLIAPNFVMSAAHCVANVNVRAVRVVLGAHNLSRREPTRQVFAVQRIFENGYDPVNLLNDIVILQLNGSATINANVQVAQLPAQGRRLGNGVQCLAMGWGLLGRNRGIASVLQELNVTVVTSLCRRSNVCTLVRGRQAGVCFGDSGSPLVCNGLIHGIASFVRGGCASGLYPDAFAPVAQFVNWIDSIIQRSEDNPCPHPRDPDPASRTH
Outline: (§1)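 Human leukocyte elastase at 40 nM in reaction, with substrate Suc-Ala-Pro-Ala-AMC. A commercial elastase inhibitor serves as control. 50 mM Tris-HCl pH 7.2 with 15% glycerol, 60 min at 37 °C. Fluorescence read at 370/460 nm. Compounds are added from 10 mg/mL DMSO stock. Quenching is assessed on free AMC in the assay buffer.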

[2] = molecular target: Plasminogen (Homo sapiens) (UniProt P00747); assay: Inhibition of human plasmin at 20 ug/mL
Outline: (§2)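 Plasmin from human plasma, 165 pM in reaction, with fluorogenic H-Ala-Phe-Lys-AMC. α2-Antiplasmin serves as the control inhibitor. Run in 50 mM Tris-HCl pH 7.2, 15% glycerol, 60 min at 37 °C. Read-out is AMC fluorescence at ex/em 370/460 nm. Compounds come from 10 mg/mL DMSO stock. Quenching is checked with free AMC in the same buffer.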

[3] = molecular target: T2, Chymotrypsin-C (Homo sapiens) (UniProt Q99895); assay: Inhibition of human Serine protease chymotrypsin at 20 ug/mL
T2 sequence (whole entry): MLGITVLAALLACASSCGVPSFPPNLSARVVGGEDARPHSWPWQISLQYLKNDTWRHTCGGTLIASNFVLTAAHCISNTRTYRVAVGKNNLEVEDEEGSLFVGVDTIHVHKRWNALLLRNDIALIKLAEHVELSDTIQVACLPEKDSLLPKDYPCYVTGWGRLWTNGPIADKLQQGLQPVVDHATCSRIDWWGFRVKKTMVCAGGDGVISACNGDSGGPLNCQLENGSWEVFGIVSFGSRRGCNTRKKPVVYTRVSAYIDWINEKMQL
Outline: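 Fluorogenic substrate Suc-Ala-Ala-Pro-Phe-AMC. Chymostatin serves as the control inhibitor. Reaction in 50 mM Tris-HCl pH 7.2 with 15% glycerol, incubated 60 min at 37 °C. AMC fluorescence is read at ex/em 370/460 nm. Compounds are from DMSO stock, 10 mg/mL. Compound quenching is checked against free AMC in the same buffer.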

[4] = molecular target: T1, Neutrophil elastase (Homo sapiens); assay: Evaluated for percent inhibition of human leucocyte elastase at 20 ug/mL; NA means not active; outline: as §1
[5] = molecular target: Plasminogen (Homo sapiens) (UniProt P00747); assay: Evaluated for percent inhibition of human plasmin at 20 ug/mL; NA means not active; outline: as §2

Plasminogen (Homo sapiens), sequence (P00747 97-580 limits assumed): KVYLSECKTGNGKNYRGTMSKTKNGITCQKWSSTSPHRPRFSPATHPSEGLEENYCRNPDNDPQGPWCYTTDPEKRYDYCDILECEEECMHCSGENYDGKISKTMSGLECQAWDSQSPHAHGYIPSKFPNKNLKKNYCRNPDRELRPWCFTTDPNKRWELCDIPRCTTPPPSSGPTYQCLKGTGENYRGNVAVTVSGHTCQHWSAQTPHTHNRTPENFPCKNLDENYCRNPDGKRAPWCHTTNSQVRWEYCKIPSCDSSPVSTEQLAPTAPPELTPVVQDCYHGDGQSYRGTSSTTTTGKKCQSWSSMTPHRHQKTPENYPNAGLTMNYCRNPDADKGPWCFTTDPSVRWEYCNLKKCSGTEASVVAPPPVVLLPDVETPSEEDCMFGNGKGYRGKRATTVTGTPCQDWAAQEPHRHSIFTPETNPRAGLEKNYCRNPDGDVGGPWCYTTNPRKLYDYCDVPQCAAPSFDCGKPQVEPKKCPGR
Plasminogen (Homo sapiens), sequence (P00747 581-810 limits assumed): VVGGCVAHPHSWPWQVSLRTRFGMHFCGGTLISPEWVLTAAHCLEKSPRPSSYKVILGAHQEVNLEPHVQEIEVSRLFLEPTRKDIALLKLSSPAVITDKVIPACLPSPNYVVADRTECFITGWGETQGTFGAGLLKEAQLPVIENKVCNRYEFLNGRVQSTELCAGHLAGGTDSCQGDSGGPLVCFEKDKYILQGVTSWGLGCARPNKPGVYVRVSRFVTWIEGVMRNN

Structure (SMILES): CCCCOC(=O)Nc1cccc(NC(=O)NC(=O)N2CCN(C(=O)CN3C(=O)C(=O)c4cc([N+](=O)[O-])ccc43)CC2)c1
- inhibition [1]: 94%
- inhibition [2]: 82%
- inhibition [3]: 87%

Structure (SMILES): O=C1C(=O)N(CC(=O)N2CCN(C(=O)Nc3cccc4ccccc34)CC2)c2ccc(Cl)cc21
- inhibition [1]: 74%
- inhibition [2]: 80%
- inhibition [3]: 82%

Structure (SMILES): CC(C)(C)C(=O)CN1C(=O)C(=O)c2ccccc21
- inhibition [1]: 51%
- inhibition [2]: 55%
- inhibition [3]: 85%

Structure (SMILES): O=C(CN1C(=O)C(=O)c2cc(OC(F)(F)F)ccc21)c1ccc2ccccc2c1
- inhibition [1]: 64%
- inhibition [2]: 86%
- inhibition [3]: 97%

Structure (SMILES): NC(=O)CN1C(=O)C(=O)c2ccccc21
- inhibition [1]: 3%
- inhibition [2]: 29%
- inhibition [3]: 5%

Structure (SMILES): O=C(CN1C(=O)C(=O)c2ccccc21)c1ccc(F)cc1
- inhibition [1]: 90%
- inhibition [2]: 89%
- inhibition [3]: 83%

Structure (SMILES): O=C(CN1C(=O)C(=O)c2ccccc21)c1ccc(Cl)cc1
- inhibition [1]: 56%
- inhibition [2]: 87%
- inhibition [3]: 89%

Structure (SMILES): O=C1C(=O)N(CC(=O)N2CCN(C(=O)Nc3cccc4ccccc34)CC2)c2ccc(OC(F)(F)F)cc21
- inhibition [1]: 79%
- inhibition [2]: 77%
- inhibition [3]: 79%

Structure (SMILES): CC(C)C[C@H](NC(=O)[C@@H](NC(=O)N[C@@H](Cc1ccccc1)C(=O)O)C1CCNC(=N)N1)C(=O)N[C@H](C=O)Cc1ccccc1 (stereo partly drawn)
- inhibition [4]: inactive
- inhibition [5]: inactive
- inhibition [3]: 95%

Structure (SMILES): Cc1ccc(C(=O)CN2C(=O)C(=O)c3ccccc32)cc1
- inhibition [1]: 45%
- inhibition [2]: 84%
- inhibition [3]: 94%

Structure (SMILES): N#Cc1cccc(NC(=O)N2CCN(C(=O)CN3C(=O)C(=O)c4cc(OC(F)(F)F)ccc43)CC2)c1
- inhibition [1]: 26%
- inhibition [2]: 57%
- inhibition [3]: 77%
